Test results from ChEMBL document CHEMBL2034871, “First-in-class, dual-action, 3,5-disubstituted indole derivatives having human nitric oxide synthase (nNOS) and norepinephrine reuptake inhibitory (NERI) activity for the treatment of neuropathic pain” (J Med Chem, 2012).

Experiments:
[1] = molecular target: Nitric oxide synthase, inducible (Homo sapiens, UniProt P35228); test: Inhibition of human iNOS expressed in baculovirus-infected insect sf9 cells assessed as conversion of [3H]-L-arginine to [3H]-L-citrulline preincubated for 15 mins with compound measured after 45 mins by scintillation counting
[2] = molecular target: Sodium-dependent noradrenaline transporter (Homo sapiens, UniProt P23975); test: Displacement of [3H]nisoxetine from human NET expressed in CHO cells after 120 mins by scintillation counting; assay type: cell-based
Procedure, shortened: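 Membranes from hNET-transfected CHO cells (20 μg protein) incubated 120 min at 4 °C with 1 nM [3H]nisoxetine in 50 mM Tris-HCl pH 7.4, 120 mM NaCl, 5 mM KCl. Nonspecific binding defined with 1 μM desipramine. Filtered on PEI-soaked GF/B and counted.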

[3] = species on record: Homo sapiens; test: Selectivity ratio of IC50 for human eNOS to IC50 for human nNOS
Procedure, shortened: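 Recombinant human nNOS and eNOS made in baculovirus-infected Sf9 cells. Buffer: 40 mM HEPES pH 7.4 with 2.4 mM CaCl2, 1 mM MgCl2, 1 mg/mL BSA, 1 mM EDTA, 1 mM DTT, 1 μM FMN/FAD, 10 μM BH4, 1 mM NADPH and 1.2 μM CaM. Compound preincubated 15 min at RT. Started with 24 μM L-arginine plus [3H]arginine. [3H]citrulline separated on DOWEX and counted; background from L-NMMA control; duplicates.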

[4] = molecular target: Nitric oxide synthase 1 (Homo sapiens, UniProt P29475); test: Inhibition of human nNOS expressed in baculovirus-infected insect sf9 cells assessed as conversion of [3H]-L-arginine to [3H]-L-citrulline preincubated for 15 mins with compound measured after 45 mins by scintillation counting
[5] = molecular target: T1, Nitric oxide synthase 3 (Homo sapiens, UniProt P29474); test: Inhibition of human eNOS expressed in baculovirus-infected insect sf9 cells assessed as conversion of [3H]-L-arginine to [3H]-L-citrulline preincubated for 15 mins with compound measured after 45 mins by scintillation counting
T1 sequence (P29474 whole entry): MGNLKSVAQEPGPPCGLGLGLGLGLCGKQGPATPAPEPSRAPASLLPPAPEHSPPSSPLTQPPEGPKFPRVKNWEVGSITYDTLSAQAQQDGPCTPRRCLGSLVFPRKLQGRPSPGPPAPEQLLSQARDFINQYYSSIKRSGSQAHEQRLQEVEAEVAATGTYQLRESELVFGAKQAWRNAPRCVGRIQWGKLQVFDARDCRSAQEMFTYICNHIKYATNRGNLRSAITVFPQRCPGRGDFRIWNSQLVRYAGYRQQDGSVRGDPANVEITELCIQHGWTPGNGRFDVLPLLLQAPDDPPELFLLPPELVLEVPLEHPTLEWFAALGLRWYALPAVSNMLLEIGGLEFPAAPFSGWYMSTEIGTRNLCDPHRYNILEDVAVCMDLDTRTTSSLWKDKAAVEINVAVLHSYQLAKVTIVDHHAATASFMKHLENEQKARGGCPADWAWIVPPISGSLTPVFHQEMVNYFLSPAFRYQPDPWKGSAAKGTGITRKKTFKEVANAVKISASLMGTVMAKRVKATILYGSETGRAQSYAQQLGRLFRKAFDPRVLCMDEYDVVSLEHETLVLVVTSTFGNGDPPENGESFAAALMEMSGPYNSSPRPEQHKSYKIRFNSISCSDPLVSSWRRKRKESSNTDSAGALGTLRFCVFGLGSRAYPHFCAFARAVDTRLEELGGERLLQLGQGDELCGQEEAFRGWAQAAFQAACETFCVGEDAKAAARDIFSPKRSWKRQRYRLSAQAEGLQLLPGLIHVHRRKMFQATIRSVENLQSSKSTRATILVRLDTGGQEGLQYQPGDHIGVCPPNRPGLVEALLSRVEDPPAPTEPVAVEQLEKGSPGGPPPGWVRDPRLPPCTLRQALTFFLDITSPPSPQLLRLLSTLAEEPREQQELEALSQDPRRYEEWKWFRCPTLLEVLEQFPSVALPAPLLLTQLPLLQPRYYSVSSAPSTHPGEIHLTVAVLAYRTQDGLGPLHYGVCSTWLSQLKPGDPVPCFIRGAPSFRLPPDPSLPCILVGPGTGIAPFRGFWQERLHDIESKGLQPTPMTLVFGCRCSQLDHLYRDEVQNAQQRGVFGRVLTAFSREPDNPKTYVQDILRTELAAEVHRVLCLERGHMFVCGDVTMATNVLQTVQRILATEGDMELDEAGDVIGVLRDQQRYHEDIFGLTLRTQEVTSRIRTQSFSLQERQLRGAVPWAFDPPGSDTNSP

[6] = molecular target: Cytochrome P450 3A4 (Homo sapiens, UniProt P08684); test: Inhibition of CYP3A4; assay type: ADME
[7] = molecular target: Cytochrome P450 2C9 (Homo sapiens, UniProt P11712); test: Inhibition of CYP2C9; assay type: ADME; conditions: read-out: IC50
[8] = molecular target: Cytochrome P450 2D6 (Homo sapiens, UniProt P10635); test: Inhibition of CYP2D6; assay type: ADME
[9] = molecular target: T2, Cytochrome P450 1A2 (Homo sapiens, UniProt P05177); test: Inhibition of CYP1A2; assay type: ADME; conditions: read-out: IC50
T2 sequence (P05177 whole entry): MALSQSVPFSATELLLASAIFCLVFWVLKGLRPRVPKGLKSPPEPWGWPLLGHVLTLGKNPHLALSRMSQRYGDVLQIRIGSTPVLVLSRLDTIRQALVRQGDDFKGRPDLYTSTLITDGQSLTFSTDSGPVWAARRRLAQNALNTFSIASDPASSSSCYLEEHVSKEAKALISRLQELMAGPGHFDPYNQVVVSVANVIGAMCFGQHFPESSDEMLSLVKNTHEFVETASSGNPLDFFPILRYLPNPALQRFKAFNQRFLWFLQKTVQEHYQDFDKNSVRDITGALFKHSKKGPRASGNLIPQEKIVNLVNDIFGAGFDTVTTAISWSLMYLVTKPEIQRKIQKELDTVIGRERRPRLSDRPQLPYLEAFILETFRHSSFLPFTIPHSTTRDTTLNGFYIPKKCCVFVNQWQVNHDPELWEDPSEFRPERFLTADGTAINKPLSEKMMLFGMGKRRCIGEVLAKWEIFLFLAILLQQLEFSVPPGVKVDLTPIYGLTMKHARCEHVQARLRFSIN

[10] = molecular target: Cytochrome P450 2C19 (Homo sapiens, UniProt P33261); test: Inhibition of CYP2C19; assay type: ADME
Cytochrome P450 2C19, sequence (P33261 whole entry): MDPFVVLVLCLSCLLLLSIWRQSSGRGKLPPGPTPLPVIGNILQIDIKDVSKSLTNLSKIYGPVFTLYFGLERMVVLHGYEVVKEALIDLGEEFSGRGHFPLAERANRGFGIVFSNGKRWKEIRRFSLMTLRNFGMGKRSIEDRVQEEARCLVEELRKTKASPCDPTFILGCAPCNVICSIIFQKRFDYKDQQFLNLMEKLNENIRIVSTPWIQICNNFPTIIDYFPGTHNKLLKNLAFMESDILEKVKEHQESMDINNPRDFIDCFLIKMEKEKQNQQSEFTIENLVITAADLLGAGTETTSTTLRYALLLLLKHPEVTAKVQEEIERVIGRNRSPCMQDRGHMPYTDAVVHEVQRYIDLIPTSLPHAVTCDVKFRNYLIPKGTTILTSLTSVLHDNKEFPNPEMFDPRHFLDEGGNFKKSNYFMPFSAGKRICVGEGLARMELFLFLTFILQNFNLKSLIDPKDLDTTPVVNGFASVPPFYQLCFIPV

Nitric oxide synthase, inducible, sequence (P35228 whole entry): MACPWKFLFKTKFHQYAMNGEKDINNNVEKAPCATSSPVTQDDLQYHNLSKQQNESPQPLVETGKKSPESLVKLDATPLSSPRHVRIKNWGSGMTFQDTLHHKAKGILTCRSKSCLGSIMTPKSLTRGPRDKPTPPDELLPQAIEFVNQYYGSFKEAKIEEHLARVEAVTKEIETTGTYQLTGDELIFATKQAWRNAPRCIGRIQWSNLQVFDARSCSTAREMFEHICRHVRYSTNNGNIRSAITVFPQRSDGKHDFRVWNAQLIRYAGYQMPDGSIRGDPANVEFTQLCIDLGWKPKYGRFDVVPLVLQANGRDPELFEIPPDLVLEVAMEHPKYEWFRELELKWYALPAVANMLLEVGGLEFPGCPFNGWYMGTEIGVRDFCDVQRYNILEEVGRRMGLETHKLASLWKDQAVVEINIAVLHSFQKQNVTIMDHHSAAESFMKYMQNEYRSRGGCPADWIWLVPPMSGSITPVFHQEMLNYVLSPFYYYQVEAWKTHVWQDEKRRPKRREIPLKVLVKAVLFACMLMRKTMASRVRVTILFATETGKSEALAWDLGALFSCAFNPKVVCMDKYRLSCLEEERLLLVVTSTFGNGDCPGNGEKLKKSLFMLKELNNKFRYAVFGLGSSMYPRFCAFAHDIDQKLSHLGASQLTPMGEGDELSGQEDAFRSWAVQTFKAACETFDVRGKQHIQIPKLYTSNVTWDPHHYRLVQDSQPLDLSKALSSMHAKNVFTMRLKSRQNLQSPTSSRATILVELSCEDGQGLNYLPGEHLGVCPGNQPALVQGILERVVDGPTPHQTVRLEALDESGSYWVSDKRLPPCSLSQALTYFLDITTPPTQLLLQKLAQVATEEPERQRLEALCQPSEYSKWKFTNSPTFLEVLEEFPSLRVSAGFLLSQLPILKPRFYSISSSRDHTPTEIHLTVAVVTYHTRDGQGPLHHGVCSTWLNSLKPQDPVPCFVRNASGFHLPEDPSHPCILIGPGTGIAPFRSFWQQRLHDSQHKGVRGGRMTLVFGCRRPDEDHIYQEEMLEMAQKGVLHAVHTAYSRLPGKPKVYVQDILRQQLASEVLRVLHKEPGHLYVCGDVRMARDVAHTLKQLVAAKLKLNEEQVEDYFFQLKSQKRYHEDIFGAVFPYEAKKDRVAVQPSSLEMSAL
Sodium-dependent noradrenaline transporter, sequence (P23975 whole entry): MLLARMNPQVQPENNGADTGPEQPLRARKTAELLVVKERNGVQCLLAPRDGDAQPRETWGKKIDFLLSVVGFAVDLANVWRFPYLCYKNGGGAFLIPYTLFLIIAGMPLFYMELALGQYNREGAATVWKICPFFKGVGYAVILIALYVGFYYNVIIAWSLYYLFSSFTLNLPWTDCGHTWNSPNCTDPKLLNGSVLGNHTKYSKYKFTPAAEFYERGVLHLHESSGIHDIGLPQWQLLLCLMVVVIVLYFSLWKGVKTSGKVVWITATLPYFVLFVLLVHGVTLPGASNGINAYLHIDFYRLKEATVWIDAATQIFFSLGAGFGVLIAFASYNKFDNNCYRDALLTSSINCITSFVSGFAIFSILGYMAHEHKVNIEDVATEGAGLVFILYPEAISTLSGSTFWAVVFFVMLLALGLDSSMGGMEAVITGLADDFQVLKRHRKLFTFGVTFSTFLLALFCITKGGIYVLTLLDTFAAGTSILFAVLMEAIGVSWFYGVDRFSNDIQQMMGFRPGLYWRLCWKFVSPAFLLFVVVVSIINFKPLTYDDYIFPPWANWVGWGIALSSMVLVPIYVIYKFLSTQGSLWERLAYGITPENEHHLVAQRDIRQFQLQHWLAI
Nitric oxide synthase 1, sequence (P29475 whole entry): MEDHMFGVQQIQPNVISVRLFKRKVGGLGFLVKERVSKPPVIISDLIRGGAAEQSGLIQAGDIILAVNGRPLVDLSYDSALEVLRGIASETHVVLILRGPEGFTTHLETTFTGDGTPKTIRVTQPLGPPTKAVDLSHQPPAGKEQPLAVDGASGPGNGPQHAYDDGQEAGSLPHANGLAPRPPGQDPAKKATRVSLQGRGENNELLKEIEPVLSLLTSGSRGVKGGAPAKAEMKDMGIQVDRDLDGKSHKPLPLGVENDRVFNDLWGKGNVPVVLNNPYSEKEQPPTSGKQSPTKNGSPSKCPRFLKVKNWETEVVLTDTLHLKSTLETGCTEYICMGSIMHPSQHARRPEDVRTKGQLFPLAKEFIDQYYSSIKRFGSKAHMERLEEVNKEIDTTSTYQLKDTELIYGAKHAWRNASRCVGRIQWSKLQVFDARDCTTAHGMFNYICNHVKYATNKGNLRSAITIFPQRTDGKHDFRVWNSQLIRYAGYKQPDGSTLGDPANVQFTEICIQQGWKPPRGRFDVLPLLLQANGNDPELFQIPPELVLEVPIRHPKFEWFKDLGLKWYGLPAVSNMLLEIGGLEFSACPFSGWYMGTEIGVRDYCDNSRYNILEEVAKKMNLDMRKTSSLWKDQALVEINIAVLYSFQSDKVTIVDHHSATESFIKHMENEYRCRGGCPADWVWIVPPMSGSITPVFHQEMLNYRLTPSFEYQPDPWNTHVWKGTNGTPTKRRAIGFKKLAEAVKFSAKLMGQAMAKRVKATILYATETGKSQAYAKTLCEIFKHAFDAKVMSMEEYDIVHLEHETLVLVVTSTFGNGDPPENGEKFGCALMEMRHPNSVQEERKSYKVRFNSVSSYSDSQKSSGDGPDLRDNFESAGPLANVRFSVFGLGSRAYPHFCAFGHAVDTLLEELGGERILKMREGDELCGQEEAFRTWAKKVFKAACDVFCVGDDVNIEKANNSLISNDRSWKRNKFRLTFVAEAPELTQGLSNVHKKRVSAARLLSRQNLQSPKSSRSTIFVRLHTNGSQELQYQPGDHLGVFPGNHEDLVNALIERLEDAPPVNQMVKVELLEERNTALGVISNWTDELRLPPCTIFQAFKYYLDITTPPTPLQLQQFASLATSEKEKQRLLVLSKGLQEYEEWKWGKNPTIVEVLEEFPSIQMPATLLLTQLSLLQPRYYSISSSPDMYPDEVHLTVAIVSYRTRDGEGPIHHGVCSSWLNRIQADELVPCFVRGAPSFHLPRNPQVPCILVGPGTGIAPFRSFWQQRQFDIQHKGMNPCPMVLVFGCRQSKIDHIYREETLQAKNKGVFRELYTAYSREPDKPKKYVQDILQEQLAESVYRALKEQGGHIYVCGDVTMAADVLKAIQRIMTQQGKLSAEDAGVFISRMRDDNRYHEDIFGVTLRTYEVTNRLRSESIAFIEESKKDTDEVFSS
Cytochrome P450 2C9, sequence (P11712 whole entry): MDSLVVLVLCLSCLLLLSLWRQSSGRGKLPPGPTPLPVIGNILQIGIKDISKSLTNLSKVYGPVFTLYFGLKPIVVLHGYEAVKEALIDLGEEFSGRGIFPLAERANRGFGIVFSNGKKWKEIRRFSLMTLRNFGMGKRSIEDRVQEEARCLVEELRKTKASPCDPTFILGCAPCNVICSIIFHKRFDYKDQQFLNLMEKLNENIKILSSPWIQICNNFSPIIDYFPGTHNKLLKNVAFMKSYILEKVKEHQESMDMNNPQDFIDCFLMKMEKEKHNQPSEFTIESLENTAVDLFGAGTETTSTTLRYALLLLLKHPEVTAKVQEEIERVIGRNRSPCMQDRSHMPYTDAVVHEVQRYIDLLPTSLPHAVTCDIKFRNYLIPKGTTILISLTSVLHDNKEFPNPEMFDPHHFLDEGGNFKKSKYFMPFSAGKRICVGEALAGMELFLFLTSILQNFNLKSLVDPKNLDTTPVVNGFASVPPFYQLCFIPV
Cytochrome P450 2D6, sequence (P10635 whole entry): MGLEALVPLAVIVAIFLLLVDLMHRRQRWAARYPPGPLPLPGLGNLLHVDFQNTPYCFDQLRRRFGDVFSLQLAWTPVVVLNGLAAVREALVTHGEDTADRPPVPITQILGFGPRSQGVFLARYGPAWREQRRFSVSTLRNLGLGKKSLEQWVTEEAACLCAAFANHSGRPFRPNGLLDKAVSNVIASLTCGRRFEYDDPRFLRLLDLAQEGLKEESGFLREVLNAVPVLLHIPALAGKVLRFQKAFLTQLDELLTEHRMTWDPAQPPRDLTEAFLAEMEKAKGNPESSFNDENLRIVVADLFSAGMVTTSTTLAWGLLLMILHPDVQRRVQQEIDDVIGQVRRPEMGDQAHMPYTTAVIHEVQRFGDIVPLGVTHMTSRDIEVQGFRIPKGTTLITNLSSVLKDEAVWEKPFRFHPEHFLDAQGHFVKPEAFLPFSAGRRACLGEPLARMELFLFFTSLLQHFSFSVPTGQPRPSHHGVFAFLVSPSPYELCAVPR

| SMILES | IC50 [1] [µM] | IC50 [2] [µM] | Ratio IC50 [3] | other results |
| --- | --- | --- | --- | --- |
| CNC1CCCC(c2c[nH]c3ccc(NC(=N)c4cccs4)cc23)C1 (single isomer, unassigned; (-)) | 70 |  |  |  |
| CCN[C@H]1CCC[C@H](c2c[nH]c3ccc(NC(=N)c4cccs4)cc23)C1 (racemic) | 54.2 | 0.76 |  |  |
| CNC1CC=C(c2c[nH]c3ccc(/N=C(\N)c4cccs4)cc23)CC1 (racemic) |  |  | 19 |  |
| CN(C)C1CC=C(c2c[nH]c3ccc(NC(=N)c4cccs4)cc23)CC1 (racemic) | 24 |  |  |  |
| CN(C)C1CC=C(c2c[nH]c3ccc(NC(=N)c4cccs4)cc23)CC1 (single isomer, unassigned; (+)) |  |  |  | IC50 [4]: 0.84 µM |
| CN(C)[C@H]1CC[C@@H](c2c[nH]c3ccc(NC(=N)c4cccs4)cc32)CC1 | 26.5 | 0.16 | 51 | IC50 [5]: 17.5 µM; IC50 [4]: 0.35 µM |
| CN(C)C1CC=C(c2c[nH]c3ccc(NC(=N)c4cccs4)cc23)CC1 (single isomer, unassigned; (-)) |  |  |  | IC50 [4]: 0.86 µM |
| CN[C@H]1CC[C@@H](c2c[nH]c3ccc(NC(=N)c4cccs4)cc32)CC1 | […] |  |  | IC50 [6]: 57.3 µM |
| CN(C)C1CC=C(c2c[nH]c3ccc(/N=C(\N)c4cccs4)cc23)CC1 (racemic) |  |  | 17 |  |
| CCNC1CC=C(c2c[nH]c3ccc(NC(=N)c4cccs4)cc23)CC1 (racemic) |  |  | 28 |  |
| CN[C@H]1CCC[C@H](c2c[nH]c3ccc(NC(=N)c4cccs4)cc23)C1 (racemic) | 14.5 | 0.88 |  | IC50 [5]: 7.76 µM |
| CCN[C@H]1CC[C@H](c2c[nH]c3ccc(NC(=N)c4cccs4)cc32)CC1 | 155 |  |  |  |
| CN(C)C1CC=C(c2c[nH]c3ccc(/N=C(\N)c4cccs4)cc23)CC1 (single isomer, unassigned; (+)) |  |  | 114 |  |
| CN(C)C1CC=C(c2c[nH]c3ccc(/N=C(\N)c4cccs4)cc23)CC1 (single isomer, unassigned; (-)) |  |  | 54 |  |
| CCN[C@H]1CCC[C@@H](c2c[nH]c3ccc(NC(=N)c4cccs4)cc23)C1 (racemic) | 19.2 | 1.7 |  |  |
| CCN[C@H]1CC[C@@H](c2c[nH]c3ccc(NC(=N)c4cccs4)cc32)CC1 | 493 |  |  | IC50 [7]: 21.5 µM; IC50 [8]: 0.927 µM; IC50 [9]: > 100 µM; IC50 [10]: 23.4 µM |
| CN[C@H]1CCC[C@@H](c2c[nH]c3ccc(NC(=N)c4cccs4)cc23)C1 (racemic) | 54.1 | 2.4 |  | IC50 [5]: 77.6 µM |
| CN(C)[C@H]1CC[C@H](c2c[nH]c3ccc(NC(=N)c4cccs4)cc32)CC1 | 149 | 2.2 | 63 | IC50 [5]: 284 µM; IC50 [4]: 4.52 µM |
